One block for each molecule: values may come before it. Active and inactive are the calls of the source. No cut-off for these calls is given here.
Columns and labels:
Cytochrome P450 3A4 = Cytochrome P450 3A4 (Homo sapiens, UniProt P08684); test: Time-dependent inhibition of CYP3A4 in human liver microsome using midazolam as substrate by TDI shift assay; assay type: ADME, microsomes
Procedure, shortened: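 CYP3A4 time-dependent inhibition shift assay in human liver microsomes with NADPH cofactor and midazolam as probe substrate. The compound was preincubated for 30 min and compared with no preincubation. A left shift of the CYP activity curve after preincubation designates the compound TDI positive.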

A549 [1] = test: Antitumor activity against KRas mutant, LKB1 deficient human A549 cells xenografted in po dosed mouse assessed as delay in tumor growth administered qd in presence of MEK inhibitor, GDC-0973; assay type: functional, organism-based
A549 [2] = test: Antitumor activity against KRas mutant, LKB1 deficient human A549 cells xenografted in mouse assessed as tumor growth inhibition at 5 to 30 mg/kg, po qd; assay type: functional, organism-based
Mus musculus [3] = test: Toxicity in po dosed mouse xenografted with KRas mutant, LKB1 deficient human A549 cells assessed as body weight changes administered qd in presence of MEK inhibitor, GDC-0973; assay type: organism-based; settings: in vivo
Mus musculus [4] = test: Toxicity in NCR nude mouse xenografted with human PI3K-mutant MCF7-neo/Her2 cells assessed as body weight changes up to 80 mg/kg, po qd for 14-21 days; assay type: organism-based; set-up: dose 80 mg/kg, route oral; settings: in vivo
Procedure, shortened: (§1)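 MCF7-neo/Her2 (PI3K-mutant) breast cancer xenografts in athymic mice. Compound given orally once daily at 10, 20, 30, 40, 50, 60, 70 and 80 mg/kg QD, with a vehicle group (0 mg/kg). Tumor growth inhibition was tracked, and body weight change was monitored up to the highest dose.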

[5] = Antitumor activity against PI3K-mutant human MCF7-neo/Her2 cells xenografted in po dosed NCR nude mouse assessed as tumor growth inhibition at maximum tolerated dose administered qd for 14-21 days; assay type: functional
Procedure, shortened: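 Athymic mice bearing MCF7-neo/Her2 breast tumour xenografts (PI3K-mutant) were given the drug orally once daily at 10, 20, 30, 40, 50, 60, 70 or 80 mg/kg, with a vehicle (0 mg/kg) group. Read-out was tumour growth inhibition across the dose range, with body weight change also tracked.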

PC-3 [6] = test: Antiproliferative activity against PTEN-null human PC3 cells; assay type: functional, cell-based
Procedure, shortened: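 PC3 prostate cancer cells (PTEN loss, PI3K-AKT-mTOR pathway activated) used for the antiproliferation assay. Activity is expressed as EC50 in nM.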

Homo sapiens [7] = test: Decrease in phosphorylated 4-EBP1 level in PI3K-mutant human MCF7-neo/Her2 cells xenografted in NCR nude mouse at 25 to 100 mg/kg, po; assay type: functional, organism-based
PC-3 [8] = test: Antitumor activity against PTEN-null human PC3 cells xenografted in po dosed NCR nude mouse assessed as tumor growth inhibition administered qd for 14-21 days; assay type: functional, organism-based
Homo sapiens [9] = test: Antitumor activity against PI3K-mutant human MCF7-neo/Her2 cells xenografted in po dosed NCR nude mouse assessed as tumor growth inhibition administered once daily for 14-21 days
786-0 = test: Antitumor activity against VHL mutant human 786-0 cells xenografted in po dosed nu/nu mouse assessed as tumor growth inhibition administered qd for 14-21 days; assay type: functional, organism-based
Homo sapiens [10] = test: Antitumor activity against PI3K-mutant human MCF7-neo/Her2 cells xenografted in po dosed NCR nude mouse assessed as tumor growth inhibition administered qd for 14-21 days; assay type: functional, organism-based; procedure, shortened: as §1
Homo sapiens [11] = test: Decrease in phosphorylation of Akt at Ser473 in PI3K-mutant human MCF7-neo/Her2 cells xenografted in NCR nude mouse at 25 to 100 mg/kg, po; assay type: functional, organism-based
Plasma [12] = test: Free plasma clearance in rat; assay type: ADME, cell-free
Plasma [13] = test: Free plasma clearance in mouse; assay type: ADME, cell-free
[14] = Dissociation constant, pKa of the compound; assay type: physicochemical
[15] = In vivo clearance in mouse; assay type: ADME, organism-based

Sequence of Cytochrome P450 3A4 (P08684 whole entry): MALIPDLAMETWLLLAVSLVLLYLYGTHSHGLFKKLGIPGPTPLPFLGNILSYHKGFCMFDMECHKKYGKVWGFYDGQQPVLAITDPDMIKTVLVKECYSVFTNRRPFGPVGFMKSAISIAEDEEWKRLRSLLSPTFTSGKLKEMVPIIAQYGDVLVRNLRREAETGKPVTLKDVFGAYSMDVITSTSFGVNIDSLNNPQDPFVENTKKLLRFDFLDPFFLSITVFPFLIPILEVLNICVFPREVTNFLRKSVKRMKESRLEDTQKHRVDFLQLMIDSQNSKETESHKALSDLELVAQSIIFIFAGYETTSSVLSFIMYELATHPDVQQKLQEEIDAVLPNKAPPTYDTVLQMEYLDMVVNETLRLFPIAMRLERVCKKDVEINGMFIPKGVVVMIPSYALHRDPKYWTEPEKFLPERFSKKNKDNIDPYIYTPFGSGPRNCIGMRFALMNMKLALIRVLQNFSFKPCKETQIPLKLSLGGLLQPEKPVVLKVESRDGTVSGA

SMILES: CS(=O)(=O)N1CCN(Cc2cc3nc(-c4cccc5[nH]ncc45)nc(N4CCOCC4)c3s2)CC1 [PICTILISIB]
TGI (A549 [1]): Active
TGI (A549 [2]): Active
Activity (Mus musculus [3]): Non-toxic

SMILES: CCNC(=O)Nc1ccc(-c2nc3c(c(N4CCOC[C@@H]4C)n2)CCN(C2COC2)C3)cc1.CS(=O)(=O)O
Activity (Mus musculus [4]): < 10%
TGI [5]: 99%

SMILES: CCNC(=O)Nc1ccc(-c2nc3c(c(N4CCOC[C@@H]4C)n2)CCN(C2COC2)C3)cc1
inhibition (Homo sapiens [7]): Active
TGI (PC-3 [8]): Active
TGI (Homo sapiens [9]): Active
TGI (786-0): Active
TGI (A549 [1]): Active
TGI (A549 [2]): Active
inhibition (Homo sapiens [10]): Dose-dependent effect
inhibition (Homo sapiens [11]): Active

SMILES: O=c1cccc(Nc2ccc(-c3nc4c(c(N5CCOCC5)n3)CCN(c3ncccn3)C4)cc2)[nH]1
EC50 (PC-3 [6]): 1300 nM

SMILES: CCNC(=O)Nc1ccc(-c2nc3c(c(N4CCOC[C@@H]4C)n2)CCN(C2COC2)C3)cc1 [RG-7603]
CL free (Plasma [12]): 171 mL/min/kg
CL free (Plasma [13]): 100 mL/min/kg
Activity (Mus musculus [3]): Non-toxic
pKa [14]: 5

SMILES: C[C@H]1COCCN1c1nc(-c2ccc(Nc3nccc(=O)[nH]3)cc2)nc2c1CCN(c1ncccn1)C2
clearance [15]: 78 mL/min/kg
EC50 (PC-3 [6]): 25 nM

SMILES: O=C(NCCF)Nc1ccc(-c2nc3c(c(N4CCOCC4)n2)CCN(c2ncccn2)C3)cc1
EC50 (PC-3 [6]): 58 nM

Second part, the molecule after the results:

IC50 (Cytochrome P450 3A4): 1.4 µM
SMILES: CCNC(=O)Nc1ccc(-c2nc3c(c(N4CCOC[C@@H]4C)n2)CCN(c2ncc(F)cn2)C3)cc1

EC50 (PC-3 [6]): 667 nM
SMILES: CCNc1c(Nc2ccc(-c3nc4c(c(N5CCOC[C@@H]5C)n3)CCN(c3ncccn3)C4)cc2)c(=O)c1=O

IC50 (Cytochrome P450 3A4): 8.4 µM
SMILES: CCNC(=O)Nc1ccc(-c2nc3c(c(N4CCOC[C@@H]4C)n2)CCN(c2cc(C)ncn2)C3)cc1

CL free (Plasma [12]): 1538 mL/min/kg
EC50 (PC-3 [6]): 147 nM
CL free (Plasma [13]): 1818 mL/min/kg
SMILES: CCNC(=O)Nc1ccc(-c2nc3c(c(N4CCOC[C@@H]4C)n2)CCN(c2ncccn2)C3)cc1

IC50 (Cytochrome P450 3A4): > 10 µM
SMILES: CCNC(=O)Nc1ccc(-c2nc3c(c(N4CCOC[C@@H]4C)n2)CCN(c2nccn2C)C3)cc1

EC50 (PC-3 [6]): 139 nM
SMILES: C[C@H]1COCCN1c1nc(-c2ccc(Nc3nn(C)c(=O)[nH]3)cc2)nc2c1CCN(c1ncccn1)C2

IC50 (Cytochrome P450 3A4): > 10 µM
pKa [14]: 7.6
SMILES: CCNC(=O)Nc1ccc(-c2nc3c(c(N4CCOC[C@@H]4C)n2)CCN(C(C)C)C3)cc1

IC50 (Cytochrome P450 3A4): 3.3 µM
SMILES: CCNC(=O)Nc1ccc(-c2nc3c(c(N4CCOC[C@@H]4C)n2)CCN(c2ccnc(C)n2)C3)cc1

EC50 (PC-3 [6]): 310 nM
SMILES: CCNC(=O)Nc1ccc(-c2nc3c(c(N4CCOCC4)n2)CCN(c2ncccn2)C3)cc1
